Results taken from ChEMBL document CHEMBL5154888 (Eur J Med Chem, 2022).
Activity calls are given as the source filed them. The rule behind the calls is not given here.

How the values were obtained:
[1] = molecular target: Glutamate NMDA receptor; assay: Inhibition of NMDA receptor in NMDA-stimulated rat cerebellar granule neurons assessed as measuring intracellular calcium concentration in presence of glycine by Fura2-AM dye based fluorescence assay; type: cell-based; conditions: cerebellar granule neurone
[2] = molecular target: T1, Glutamate NMDA receptor; Grin1/Grin2a (Rattus norvegicus) (UniProt P35439+Q00959); assay: Inhibition of eGFP-tagged rat GluN1/GluN2A transfected in human tsA201 cells assessed as blockade of glycine/NMDA-induced current at 10 uM treated for 40 secs measured at -60 mV holding potential after returning from +60 mV application for 5 secs by whole-cell patch-clamp method relative to control; type: cell-based; conditions: time 45.0 sec
[3] = molecular target: T1, Glutamate NMDA receptor; Grin1/Grin2a (Rattus norvegicus); assay: Inhibition of eGFP-tagged rat GluN1/GluN2A transfected in human tsA201 cells assessed as blockade of glycine/NMDA-induced current at 10 uM treated for 40 secs measured at +60 mV holding potential applied for 5 secs by whole-cell patch-clamp method relative to control; type: cell-based; conditions: time 45.0 sec
Method in brief: (§1)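 tsA201 cells transfected with rat GluN1, rat GluN2A and eGFP (0.5:1:1); dl-APV 200 μM added at transfection. Whole-cell recording at rt, held at −60 mV. Agonist is 100 μM NMDA + 10 μM glycine; blocker at 10 μM applied by piezo until steady state. A 5 s jump to +60 mV is made during block and again after blocker washout. Block is computed from steady-state current ratios, and recovery as current after removal over current before application.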

[4] = molecular target: T1, Glutamate NMDA receptor; Grin1/Grin2a (Rattus norvegicus); assay: Inhibition of eGFP-tagged rat GluN1/GluN2A transfected in human tsA201 cells assessed as weighted time constant for blockade of glycine/NMDA-induced current at 10 uM at 1 sec by whole-cell patch-clamp method; type: cell-based
[5] = molecular target: T1, Glutamate NMDA receptor; Grin1/Grin2a (Rattus norvegicus); assay: (§2) Inhibition of eGFP-tagged rat GluN1/GluN2A transfected in human tsA201 cells assessed as recovery of glycine/NMDA-induced current at 10 uM treated for 40 secs followed by application of +60 mV holding potential for 5 secs measured after 40 secs of compound removal by whole-cell patch-clamp method relative to control; type: cell-based; conditions: time 85.0 sec; method in brief: as §1
[6] = molecular target: T1, Glutamate NMDA receptor; Grin1/Grin2a (Rattus norvegicus); assay: as §2, with “assessed as weighted time constant for recovery of” for “assessed as recovery of”, “patch-clamp method” for “patch-clamp method relative to control”; type: cell-based; conditions: time 85.0 sec
[7] = test system: Caenorhabditis elegans; assay: Effect on locomotory activity in transgenic Caenorhabditis elegans CL2006 model of paralysis assessed as reduction in defective locomotion by measuring motor index at 0.1 to 10 uM by motor behaviour assay; type: functional, organism-based; conditions: dose 0.1-10 µM
Method in brief: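 C. elegans CL2006 (constitutive human Aβ1–42), synchronised by hypochlorite and hatched as L1. Compounds in DMSO diluted into water, 1% DMSO final; tested at 0.1–10 μM. Treatment in liquid culture, 25–30 L1 worms per well with inactivated OP50, 4 days at 20 °C. Defective locomotion scored as motor index; N2 is the reference strain.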

[8] = test system: Caenorhabditis elegans; assay: Neuroprotective activity against transgenic Caenorhabditis elegans CL2355 assessed as A-beta aggregration-induced reversal of disrupted chemotaxis behaviour by measuring chemotaxis index at […] treated for 72 hrs followed by compound washout and odorant addition for 1 hr; type: functional, organism-based; conditions: dose 1.5 µM
[9] = test system: Mus musculus; assay: Recovery of cognitive function in 5XFAD transgenic AD mouse model assessed as long term memory by measuring increase in discrimination index at 5 mg/kg/day, po for 4 weeks measured after 5 days of habituation by novel object recognition test; type: functional, organism-based; conditions: time 33.0 day
Method in brief: (§3)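 5XFAD mice, 6 months old, treated at 5 mg/kg/day for 4 weeks; n = 8–11 per group, with WT controls. Novel object recognition test: discrimination index from exploration time of novel versus familiar object, tested at 2 h (short-term) and 24 h (long-term).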

[10] = test system: Mus musculus; assay: Recovery of cognitive function in 5XFAD transgenic AD mouse model assessed as short term memory by measuring increased discrimination index at 5 mg/kg/day, po for 4 weeks measured after 4 days of habituation by novel object recognition test; type: functional, organism-based; conditions: time 32.0 day; method in brief: as §3
[11] = test system: Mus musculus; assay: Upregulation of phosphorylated-Fyn levels in hippocampus of 5XFAD transgenic AD mouse model at 5 mg/kg, po by Western blot analysis; type: functional, organism-based
Method in brief: (§4)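 5XFAD mice treated at 5 mg/kg/day for 4 weeks, n = 3–4 per group. Western blot quantifies GluN2A, PSD95, calbindin, p-Fyn/Fyn, p-GluN2B(Tyr1472)/GluN2B, and nuclear versus cytosolic p-CREB ratio. Values normalised to WT as 100%.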

[12] = test system: Mus musculus; assay: Upregulation of phosphorylated-GluN2B levels at Tyr1472 residue in hippocampus of 5XFAD transgenic AD mouse model at 5 mg/kg, po by Western blot analysis; type: functional, organism-based; method in brief: as §4
[13] = test system: Mus musculus; assay: Upregulation of calbindin D-28K levels in hippocampus of 5XFAD transgenic AD mouse model at 5 mg/kg, po by Western blot analysis; type: functional, organism-based; method in brief: as §4
[14] = test system: Mus musculus; assay: Upregulation of PSD in hippocampus of 5XFAD transgenic AD mouse model at 5 mg/kg, po by Western blot analysis; type: functional, organism-based; method in brief: as §4
[15] = in vitro; conditions: PAMPA
[16] = molecular target: Glutamate NMDA receptor; Grin1/Grin2a (Rattus norvegicus, UniProt P35439+Q00959); assay: Inhibition of eGFP-tagged rat GluN1-1a/GluN2A transfected in human tsA201 cells assessed as inhibition glutamate-induced current measured at -65 mV holding potential applied for 10 secs by whole-cell patch-clamp method; type: cell-based

Question: With `CC(=O)c1ccc2c(c1)C1CC3(C)CC2CC(N)(C1)C3` (centres undefined) as the compound, how does the IC50 [1] read?
Answer: 323 µM

Question: For `CC12CC3CC(C)(C1)CC(N)(C3)C2`, which inhibition [2] is on record?
Answer: 86.2%

Question: What about the inhibition [3] of the same compound?
Answer: -3.9%

Question: And the inhibition [4]?
Answer: Active

Question: And the inhibition [5]?
Answer: 93.6%

Question: And the TIME [6]?
Answer: 0.00178 h

Question: And the Activity [7]?
Answer: Active

Question: What about the Activity [8] of the same compound?
Answer: Active

Question: And the Activity [9]?
Answer: Active

Question: What about the Activity [10] of the same compound?
Answer: Active

Question: What about the Activity [11] of the same compound?
Answer: Active

Question: What about the Activity [12] of the same compound?
Answer: Active

Question: And the Activity [13]?
Answer: Active

Question: What about the Activity [14] of the same compound?
Answer: Active

Question: For `CC12CC3CC(N)(CC(C1)c1cc([N+](=O)[O-])ccc13)C2` (centres undefined), which IC50 [1] is on record?
Answer: 164 µM

Question: For `CCn1cc(C(=O)O)c(=O)c2cc(F)c(N3CCNC(C)C3)c(F)c21` (centres undefined) [LOMEFLOXACIN], which Papp [15] is on record?
Answer: 0.86 ×10⁻⁶ cm/s

Question: Which IC50 [1] does the source give for `COc1cc2c(cc1OC)C1CC3(C)CC2CC(N)(C1)C3` here?
Answer: 517 µM

Question: Which IC50 [16] does the source give for `CNC1(c2ccccc2Cl)CCCCC1=O` (centres undefined) [KETAMINE] here?
Answer: 1 µM

Question: For `CN(C)C12CC3CC(C)(CC(C1)c1cc([N+](=O)[O-])ccc13)C2` (centres undefined), which IC50 [1] is on record?
Answer: 309 µM
